# From PMC10187107 (Journal of Enzyme Inhibition and Medicinal Chemistry, 2023)
# Where “and” joins values, the source holds several entries; their conditions need not be identical. Equal entries are not always repeated.
# Tests used:
# [1] = cited from earlier work
# [2] = tested on: human KGN cells; test: P4 output in human KGN cells under basal and FSK-stimulated conditions; format: cell-based; details: basal condition, 24 h
# Summary of the method: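 KGN human granulosa-like cells grown in DMEM/F12 with 10% FBS and 1% antibiotics at 37 °C, 5% CO2. Seeded at 1 × 10^6 cells/well and treated for 24 h with 0, 10, 20 or 40 µM test compound, either without forskolin (basal) or with 10 µM forskolin. P4 in the medium was quantified by HPLC-MS/MS. n = 4; one-way ANOVA with Dunnett's test vs control.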
# [3] = biological target: T1, h3β-HSD2 (Homo sapiens, UniProt P26439); test: h3β-HSD2 activity, conversion of P5 to P4 in KGN cell homogenate; format: biochemical; details: for Residual h3β-HSD2 activity: 100 µM chemical, relative to DMSO control; for IC50: IC50, human 3β-HSD2, KGN cell homogenate, 0.2 µM P5, 0.2 mM NAD+, 30 min; for Mode action: human 3β-HSD2, vs. P5, mixed model and Lineweaver-Burk plot
# T1 sequence (P26439 1-372): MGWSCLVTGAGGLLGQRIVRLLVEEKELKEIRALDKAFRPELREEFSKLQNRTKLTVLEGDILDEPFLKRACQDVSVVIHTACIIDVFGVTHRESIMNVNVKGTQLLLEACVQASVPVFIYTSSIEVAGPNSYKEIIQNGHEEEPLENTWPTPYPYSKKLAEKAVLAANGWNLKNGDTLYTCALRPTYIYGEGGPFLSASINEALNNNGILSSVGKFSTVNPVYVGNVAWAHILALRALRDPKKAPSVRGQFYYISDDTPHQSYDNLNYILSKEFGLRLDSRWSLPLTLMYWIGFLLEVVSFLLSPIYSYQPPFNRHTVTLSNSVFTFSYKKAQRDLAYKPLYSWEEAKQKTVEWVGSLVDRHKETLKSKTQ
# [4] = biological target: T2, r3β-HSD1 (Rattus norvegicus, UniProt P22071); test: r3β-HSD1 activity, conversion of P5 to P4 in rat testicular microsome; format: biochemical; details: for Residual r3β-HSD1 activity: 100 µM chemical, relative to DMSO control; for IC50: IC50, rat 3β-HSD1, testicular microsome, 0.2 µM P5, 0.2 mM NAD+, 30 min; for increase of inhibitory effect relative to CUR: r3β-HSD1; for Mode action: rat 3β-HSD1, vs. P5, mixed model and Lineweaver-Burk plot
# T2 sequence (P22071 1-373): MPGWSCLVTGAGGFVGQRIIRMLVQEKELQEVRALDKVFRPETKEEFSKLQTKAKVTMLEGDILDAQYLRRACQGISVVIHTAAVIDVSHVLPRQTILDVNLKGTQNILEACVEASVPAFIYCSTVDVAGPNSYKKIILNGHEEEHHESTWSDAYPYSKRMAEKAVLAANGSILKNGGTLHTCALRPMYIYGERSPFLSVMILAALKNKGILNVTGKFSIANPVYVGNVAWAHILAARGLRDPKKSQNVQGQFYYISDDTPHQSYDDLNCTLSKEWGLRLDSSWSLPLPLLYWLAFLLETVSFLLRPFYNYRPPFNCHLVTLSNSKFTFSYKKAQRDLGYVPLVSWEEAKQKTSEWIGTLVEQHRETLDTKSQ
# Summary of the method: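 Testes came from 90-day male Sprague-Dawley rats. Microsomes were isolated from homogenate in 0.25 M sucrose PBS (pH 7.2) by spins at 700, 14,500 and twice 105,000 ×g. Reactions used 5 µg microsomal protein, 0.2 µM P5 and 0.2 mM NAD+ in PBS for 30 min. […] P4 by HPLC-MS/MS with T-d5 internal standard; n = 4.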
# [5] = tested on: human 11β-HSD2; details: cited from earlier work
# [6] = tested on: human 11β-HSD1; details: cited from earlier work
# [7] = tested on: human 17β-HSD3; details: cited from earlier work
# [8] = ref GuideChem; cited from earlier work
SMILES,Ki [3],Residual h3β-HSD2 activity [3],IC50 [3],Mode action [3],Ki [4],Residual r3β-HSD1 activity [4],IC50 [4],increase of inhibitory effect relative to CUR [4],Mode action [4],"Km ([3]; read-out: apparent Km, substrate P5, h3β-HSD2, Michaelis-Menten kinetics)","Km ([4]; read-out: apparent Km, substrate P5, r3β-HSD1, Michaelis-Menten kinetics)",half-lives [1],lowest concentration that markedly decreased basal P4 output [2],IC50 [5],clearance from the body [1],IC50 [6],IC50 [7],LogP [8],higher potency to inhibit r3β-HSD1 than h3β-HSD2 ([4]; r3β-HSD1 vs h3β-HSD2)
"COc1cc(/C=C/C(O)=C/C(=O)/C=C/c2ccc(O)cc2)ccc1O [DMC, demethoxycurcumin]",3.85 µM,< 25 % of the control,3.27 ± 0.38 µM,Mixed,2.18 µM,< 20 % of the control,2.15 ± 0.27 µM,1 fold,Mixed,–,–,2 to 4 h,10 µM,–,–,–,–,–,–
"COc1cc(/C=C/C(=O)CC(=O)/C=C/c2ccc(O)c(OC)c2)ccc1O [CUR, curcumin]",–,< 25 % of the control,–,Mixed,4.21 µM,< 20 % of the control,4.06 ± 1.1 µM,–,Mixed,–,–,–,20 µM,~14.5 µM and 10 to 15 µM,rapid clearance,~10 µM and 10 to 15 µM,~67.3 µM and > 50 µM,3.37,about 3 fold
"O=C(/C=C/c1ccc(O)cc1)CC(=O)/C=C/c1ccc(O)cc1 [BDMC, bisdemethoxycurcumin]",1.12 µM,< 25 % of the control,1.68 ± 0.39 µM,Competitive,1.56 µM,< 20 % of the control,1.22 ± 0.31 µM,2 fold,Mixed,–,–,2 to 4 h,10 µM,–,–,–,–,–,–

# Now from value to compound, other results behind:
Ki [3],Residual h3β-HSD2 activity [3],IC50 [3],Mode action [3],Ki [4],Residual r3β-HSD1 activity [4],IC50 [4],increase of inhibitory effect relative to CUR [4],Mode action [4],"Km ([3]; read-out: apparent Km, substrate P5, h3β-HSD2, Michaelis-Menten kinetics)","Km ([4]; read-out: apparent Km, substrate P5, r3β-HSD1, Michaelis-Menten kinetics)",SMILES,half-lives [1],lowest concentration that markedly decreased basal P4 output [2],IC50 [5],clearance from the body [1],IC50 [6],IC50 [7],LogP [8],higher potency to inhibit r3β-HSD1 than h3β-HSD2 ([4]; r3β-HSD1 vs h3β-HSD2)
–,≥ 50 % of the control,109 ± 19.2 µM,–,–,around 50 % of the control,103 ± 11.6 µM,–,–,–,–,"COc1cc(CCC(=O)CC(=O)CCc2ccc(O)c(OC)c2)ccc1O [THC, tetrahydrocurcumin]",–,–,–,–,–,–,3.691,–
–,≥ 50 % of the control,–,–,–,–,–,–,–,–,–,"COc1cc(CCC(O)CC(O)CCc2ccc(O)c(OC)c2)ccc1O (stereo not shown) [OHC, octahydrocurcumin]",–,–,–,–,–,–,–,–
–,–,–,–,–,–,–,–,–,3.08 ± 0.81 µM,0.32 ± 0.1 µM,"CC(=O)[C@H]1CC[C@H]2[C@@H]3CC=C4C[C@@H](O)CC[C@]4(C)[C@H]3CC[C@]12C [P5, pregnenolone]",–,–,–,–,–,–,–,–
